L major viab: Leishmania major promastigote growth inhibition. Leishmania major promastigotes, resazurin fluorescence viability. 200,000 tested, 9% active. inhibition, % at 10 µM; in the data active means inhibition above about 50%;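 further: promastigotes grown with compound for 44 hours at 28 °C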
Diaph act CS: diaphorase activation or chemical reduction counter-screen | 190,000 tested, 0.005% active | AID 1229 | activation factor at 20 µM | Diaphorase/resazurin coupled assay, resorufin fluorescence, 16 min; hits give high values; 1 = vehicle wells, 0 = NADH-free wells;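 active means diaphorase activity raised at least twofold by the compound at 20 µM; inactive means activation factor below 2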
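Material: purified diaphorase enzyme from Clostridium kluyveri; Also added: 0.114 mM NADH and 0.1 mM resazurin, final amounts; Doses: single compound dose of 20 µM, 1% DMSO final; Times: 16 min enzyme reaction, ambient temperature; Detection: resorufin fluorescence, excitation 544 nm, emission 590 nm; Measure: increased resorufin signal from activators or reducing compounds.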
PMI activator: activators of human phosphomannose isomerase. P34949. purified human PMI, coupled resazurin fluorescence, 20 min; hits give high values; 1 = vehicle control, 0 substrate-free wells. activation factor at 20 µM. 190,000 tested, 0.005% active. AID 1214;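 active means activation factor of 2 or more at 20 µM, relative to plate controls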
Target sequence (P34949 whole entry, looked up): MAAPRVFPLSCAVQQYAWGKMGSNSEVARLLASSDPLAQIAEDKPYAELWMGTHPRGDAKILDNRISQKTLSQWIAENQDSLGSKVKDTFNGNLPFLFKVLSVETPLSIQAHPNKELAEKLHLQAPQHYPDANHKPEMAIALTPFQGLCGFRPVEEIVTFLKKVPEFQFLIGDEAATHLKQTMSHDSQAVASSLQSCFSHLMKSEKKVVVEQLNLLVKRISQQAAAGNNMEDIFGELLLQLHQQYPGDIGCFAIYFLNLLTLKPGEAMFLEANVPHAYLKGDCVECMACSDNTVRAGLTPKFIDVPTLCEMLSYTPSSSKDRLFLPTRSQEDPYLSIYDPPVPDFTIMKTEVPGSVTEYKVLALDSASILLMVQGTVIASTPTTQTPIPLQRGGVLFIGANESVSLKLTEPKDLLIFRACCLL
PMI act satM6P: activators of human phosphomannose isomerase at near-saturating mannose 6-phosphate; P34949; coupled PMI enzyme assay, resazurin fluorescence, 20 min; hits give high values; 1 = untreated enzyme, 0 = substrate-free blank; activation factor at 20 µM; 190,000 tested, 0.34% active; AID 1216;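 active means activation factor of 2 or more at 20 µM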
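Test system: human PMI in coupled enzyme assay; Input: PMI at 15 ng/mL final; Medium: HEPES buffer, pH 7.4; Schedule: 20 min incubation at room temperature; Technique: resorufin fluorescence at Ex 544/Em 590 nm; Compound: 20 µM single dose; Probe or stimulus: Near-saturating mannose-6-phosphate, 1.0 mM.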
WT yeast gro inh: growth inhibition of WT yeast, mitochondrial fusion screen; mitochondrial fusion phenotypic screen, WT strain; 190,000 tested, 2.1% active; inhibition, % at 10 µM; in the data active means inhibition above about 58%; tested in S. cerevisiae
An asterisk follows results filed as active; . = no result given. Rows were chosen to be rich in hits. Some 10% of all compounds tested hit in one or more screens of this group.

SMILES	L major viab	Diaph act CS	PMI activator	PMI act satM6P	WT yeast gro inh
Cc1cc(/C=C(\C#N)C(=O)NCc2ccco2)c(C)n1C1CCCC1	72*	0.8	0.9	0.9	9
Cc1ccccc1CN1CCN(S(=O)(=O)c2ccc(F)cc2)CC1	40	0.8	1	1.1	28
CN1CCN(CCOc2ccc(Cl)c(Cl)c2)CC1	98*	0.9	1.2	1.2	-7
C/C(=N\NC(=O)c1cccc(N/N=C(\C)c2ccccc2)c1)c1ccccc1	-7	1	1.8	2.7*	11
CC(C)N(C(=O)Cn1cnc2cc([N+](=O)[O-])ccc2c1=O)C(C)C	12	0.8	0.9	0.9	-4
O=C(NCc1ccccc1)N[C@@H](Cc1c[nH]c2ccccc12)C(=O)O	-5	0.9	0.9	0.9	17
CCc1cccc(NC(=O)CCCCCC2NC(=O)NC2C)c1 (centres undefined)	-6	1.1	1.1	1.1	8
COc1cc(S(=O)(=O)Nc2cccc(C)c2)ccc1N=Cc1c(C)[nH]n(-c2ccccc2)c1=O	57*	0.9	1	1	-12
Cc1ccc(S(=O)(=O)N2CCC(C(=O)NCCCOC(C)C)CC2)cc1	-3	0.9	1	1	14
O=C(Nc1nc2ccccc2n1CCOc1ccc(Cl)cc1)c1ccco1	90*	0.9	1	0.9	70*
CCN(CC)CCCOC(=O)C(c1ccccc1)c1ccccc1	86*	1	1.1	1.1	6
Cc1ccc(S(=O)(=O)N/N=C\C=C\c2ccccc2)cc1	83*	0.8	1	1.1	-13
O=C1NC(=S)SC1=C1CCCC1	-4	0.8	1	1	11
Cc1[nH]n(-c2ccccc2)c(=S)c1C=Nc1cccc([N+](=O)[O-])c1	-9	0.7	0.5	0.9	10
CCOC(=O)c1ccc(NC(=O)Cn2c(-c3nonc3N)nc3ccccc32)cc1	-8	0.8	0.9	0.9	10
CC(Oc1cccc(Cl)c1)C(=O)Nc1ccc([N+](=O)[O-])cn1 (centres undefined)	61*	0.9	1	1	26
O=C(NCC1CCCN(Cc2ccc3nonc3c2)C1)c1cccc(C(F)(F)F)c1 (centres undefined)	87*	.	.	.	28
CCOC(=O)C1CCCN(Cc2ccccc2OCC)C1 (centres undefined)	13	0.9	0.9	1	20
CCN(CC)CCNc1nc2c(c(=O)[nH]c(=O)n2C)n1CC(O)COc1ccc(Cl)cc1Cl (centres undefined)	92*	0.8	1	1	5
CC(C)NCC(O)(c1ccc(Cl)cc1)c1ccc(Cl)cc1	8	0.9	1	1	-6
CC(=O)N/N=C/C1=CCC2CC1C2(C)C (centres undefined)	7	0.9	1	1	13
CCC(=O)Nc1ccc(Br)c(Cl)c1	-1	0.9	0.8	0.9	91*
CCOc1ccc(NC(=O)C(CC)NC(=O)c2ccccc2CO)cc1 (centres undefined)	-3	0.9	1	1.1	7
CCCNC(C)C(=O)Nc1ccccc1C (centres undefined)	.	0.9	1	1	0
CC(C)Cn1c(N)c(C(=O)NCC2CCCO2)c2nc3ccccc3nc21 (centres undefined)	59*	0.8	0.8	0.4	60*
Fc1cccc(CN2CCN(c3nc4nonc4nc3NC3CC3)CC2)c1	13	1	0.8	0.8	.
Cc1cc(=O)oc2c1ccc1oc(/C(=N/O)c3ccccc3)c(C)c12	-5	0.6	0.7	0.8	21
Cc1cc(C)cc(NC(=O)/C=C/c2ccc([N+](=O)[O-])s2)c1	82*	0.9	1	1.1	11

Screening results deposited in PubChem by several laboratories.
